Consider 5 compounds from ChEMBL document CHEMBL1128333, “Derivatives of cis-2-amino-8-hydroxy-1-methyltetralin: mixed 5-HT1A-receptor agonists and dopamine D2-receptor antagonists” (J Med Chem, 1995).

The structures appear in SMILES notation.

For orientation: Ki means the dissociation constant of the complex between target and ligand, obtained from inhibition or displacement.

The species entered for test [1] is Rattus norvegicus. The test is described as follows: DA (dopamine) content of rat striatum reflecting DA metabolism and turnover. In kind it is functional. The gist of the method: (§1)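 Male Sprague–Dawley rats (260–310 g) received compound sc in 0.9% NaCl; saline controls. Rats were decapitated 35–45 min post-injection, and hippocampus and striatum were dissected and frozen. Tissue was homogenized in 0.1 M perchloric acid with α-methyl-5-hydroxytryptophan as internal standard, centrifuged and filtered, then analysed by HPLC-EC at 0.85 V (mobile phase pH 2.69, 35 °C). Values are percent of control, mean ± SEM.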

Test [2] concerns Rattus norvegicus. The test is described as follows: Forepaw treading (FPT) behavior was studied in rats after subcutaneous administration of 1 uM/Kg of compound; 7/7. In kind it is functional. The gist of the method:
(§2)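 Test compounds were given at 32 μmol/kg and the reference 5-HT1A agonist at 1 μmol/kg. Flat body posture, forepaw treading and hind limb abduction were each scored as absent or present. Values are animals showing the behavior out of animals tested, analysed by Fisher's exact test. Male Sprague–Dawley rats, 260–310 g.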

Test [3] has as its system Rattus norvegicus. The test is described as follows: Cage leaving response was studied in rats after subcutaneous administration of 1 uM/Kg of compound; 0/7. In kind it is functional.
For test [4], the species on record is Rattus norvegicus. The test is described as follows: 5-HIAA (5-Hydroxyindoleacetic acid) content of rat hippocampus reflecting 5-HT metabolism and turnover. In kind it is functional. The arrangement: concentration or dose not given beside the values. The gist of the method:
as §1

Test [5] concerns Rattus norvegicus. Briefly: Flat body posture behavior was studied in rats after subcutaneous administration of 1 uM/Kg of compound; 7/7. In kind it is functional. The gist of the method:
as §2

Test [6] concerns Rattus norvegicus. The test is described as follows: Change in body temperature was studied in rats upon subcutaneous administration of 1 uM/Kg of compound. In kind it is functional. The gist of the method: (§3)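 Rectal temperature was taken with an electrical thermometer, probe inserted 3.5 cm, before and 30 min after sc injection in 0.9% NaCl. Values are the change from the preinjection reading, analysed by Tukey HSD versus saline-treated rats. Male Sprague–Dawley rats, 260–310 g.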

For test [7], the species on record is Rattus norvegicus. Briefly: HVA (Homovanillic acid)content of rat striatum reflecting DA metabolism and turnover. In kind it is functional. Details: concentration or dose not given beside the values.
The species entered for test [8] is Rattus norvegicus. Briefly: 5-HT content of rat hippocampus reflecting 5-HT metabolism and turnover. Format: functional. Details: concentration or dose not given beside the values. The gist of the method: as §1
The species entered for test [9] is Rattus norvegicus. Briefly: DOPAC (3,4-dihydroxyphenylacetic acid) content of rat striatum reflecting DA metabolism and turnover. Format: functional. The arrangement: concentration or dose not given beside the values. The method in brief: as §1
A further test concerns the target D(2) dopamine receptor (Homo sapiens, UniProt P14416). The test is described as follows: In vitro binding affinity towards human Dopamine receptor D2A was determined in mouse fibroblast LtK cells using [3H]raclopride. In kind it is cell-based. The method in brief: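 Membranes from Ltk− mouse fibroblasts stably expressing human D2A receptors, at 80–100 pM receptor. Buffer was 50 mM Tris-HCl, 120 mM NaCl, 5 mM KCl, 1.5 mM CaCl2, 4 mM MgCl2, 1 mM EDTA, pH 7.4. Incubation with [3H]raclopride was 60 min at 22 °C, in duplicate, with 1 μM (+)-butaclamol for nonspecific binding. Bound ligand was separated on GF/B filters; data were fitted by nonlinear regression.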

The species entered for test [10] is Rattus norvegicus. The test is described as follows: Ratio of serotonin turnover (5HIAA to 5-HT) in rat brain hippocampus compared to control. Format: functional. The gist of the method: as §1
The species entered for test [11] is Rattus norvegicus. Briefly: Ratio of turnover (DOPAC to DA) in rat brain striatum compared to control. Format: functional. The gist of the method: as §1
For test [12], the system named is Rattus norvegicus. The test is described as follows: Forepaw treading (FPT) behavior was studied in rats after subcutaneous administration of 32 uM/Kg of compound; 0/4. In kind it is functional. The gist of the method: as §2
For test [13], the system named is Rattus norvegicus. The test is described as follows: Cage leaving response was studied in rats after subcutaneous administration of 32 uM/Kg of compound; 1/4. In kind it is functional.
Test [14] concerns Rattus norvegicus. Briefly: Change in body temperature in rats after subcutaneous administration. In kind it is functional. The gist of the method: as §3
Test [15] has as its target T1, 5-hydroxytryptamine receptor 1A (Rattus norvegicus, UniProt P19327).
T1 sequence (P19327 whole entry): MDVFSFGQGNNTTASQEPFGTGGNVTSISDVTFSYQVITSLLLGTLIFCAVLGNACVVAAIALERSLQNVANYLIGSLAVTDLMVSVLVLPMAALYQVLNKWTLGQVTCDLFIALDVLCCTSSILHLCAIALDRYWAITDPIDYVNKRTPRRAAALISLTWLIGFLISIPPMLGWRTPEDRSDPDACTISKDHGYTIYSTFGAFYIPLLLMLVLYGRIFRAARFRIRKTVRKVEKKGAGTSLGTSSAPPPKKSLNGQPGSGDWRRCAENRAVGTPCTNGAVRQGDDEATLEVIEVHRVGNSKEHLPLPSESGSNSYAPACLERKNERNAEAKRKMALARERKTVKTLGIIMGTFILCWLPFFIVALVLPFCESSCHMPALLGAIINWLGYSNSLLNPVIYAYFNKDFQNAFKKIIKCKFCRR
The test is described as follows: Binding affinity for 5-hydroxytryptamine 1A receptor in rat brain tissue using [3H]8-OH-DPAT as radioligand. Format: tissue-based. The method in brief: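 Membranes from male Sprague–Dawley rat cortex plus hippocampus, homogenized in 50 mM Tris-HCl with 4.0 mM CaCl2 and 5.7 mM ascorbic acid, pH 7.5, and preincubated 10 min at 37 °C with 10 μM pargyline. Assay used 5 mg/mL tissue and 2 nM [3H]-8-OH-DPAT, 10 min at 37 °C. Nonspecific binding was defined with 10 μM 5-HT. Bound ligand was separated on GF/B filters and counted; data were fitted by nonlinear regression.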

Test [16] relates to Rattus norvegicus. The test is described as follows: Flat body posture behavior was studied in rats after subcutaneous administration of 32 uM/Kg of compound; 0/4. In kind it is functional. The gist of the method:
as §2

Test [17] relates to Rattus norvegicus. Briefly: Forepaw treading (FPT) behavior was studied in rats after subcutaneous administration of 32 uM/Kg of compound; 0/5. Format: functional.
In test [18] the test system is Rattus norvegicus. The test is described as follows: Flat body posture behavior was studied in rats after subcutaneous administration of 32 uM/Kg of compound; 3/5. In kind it is functional. The gist of the method:
as §2

Test [19] concerns Rattus norvegicus. Briefly: Cage leaving response was studied in rats after subcutaneous administration of 32 uM/Kg of compound; 1/5. In kind it is functional.
Test [20] deals with Rattus norvegicus. Briefly: Flat body posture behavior was studied in rats after subcutaneous administration of 32 uM/Kg of compound; 0/5. Format: functional.
Test [21] relates to Rattus norvegicus. Briefly: Cage leaving response was studied in rats after subcutaneous administration of 32 uM/Kg of compound; 2/5. Format: functional.
Test [22] has as its system Rattus norvegicus. Briefly: Cage leaving response was studied in rats after subcutaneous administration of 32 uM/Kg of compound; 0/4. Format: functional.
The test system of test [23] is Rattus norvegicus. The test is described as follows: Forepaw treading (FPT) behavior was studied in rats after subcutaneous administration of 32 uM/Kg of compound; 4/4. In kind it is functional. The gist of the method:
as §2

The test system of test [24] is Rattus norvegicus. Briefly: Flat body posture behavior was studied in rats after subcutaneous administration of 32 uM/Kg of compound; 4/4. Format: functional. The method in brief: as §2

Sequence of D(2) dopamine receptor (P14416 whole entry): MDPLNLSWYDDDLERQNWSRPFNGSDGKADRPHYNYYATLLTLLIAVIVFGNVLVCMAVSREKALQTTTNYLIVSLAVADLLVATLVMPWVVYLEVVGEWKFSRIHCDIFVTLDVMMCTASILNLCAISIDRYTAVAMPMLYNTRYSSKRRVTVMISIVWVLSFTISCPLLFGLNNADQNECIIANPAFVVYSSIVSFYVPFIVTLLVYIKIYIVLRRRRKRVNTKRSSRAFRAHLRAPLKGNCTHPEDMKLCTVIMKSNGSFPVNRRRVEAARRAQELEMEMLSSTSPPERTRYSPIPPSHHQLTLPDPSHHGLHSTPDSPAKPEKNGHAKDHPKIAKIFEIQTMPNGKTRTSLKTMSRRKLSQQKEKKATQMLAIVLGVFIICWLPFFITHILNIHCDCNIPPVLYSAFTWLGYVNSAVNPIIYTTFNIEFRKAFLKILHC

Consider `CCCN(CCC)[C@@H]1CCc2cccc(O)c2C1`, for which the Control in the test filed under Rattus norvegicus [1] is 108%; in the test listed under Rattus norvegicus [4] it was 80%; in the test listed under Rattus norvegicus [7] it was 105%; in the test filed under Rattus norvegicus [8] it was 130%; in the test filed under Rattus norvegicus [9], 109%. Further, the FPT in the test with Rattus norvegicus [2] was 7. For the same compound, the Cage leaving with Rattus norvegicus [3] is listed as 0. For the same compound, the FBP in the test on Rattus norvegicus [5] is 7. The “Change of body temperature” value with Rattus norvegicus [6] is -2.6 °C.

Regarding `CCCN(CCC)[C@H]1CCc2cccc(OC)c2[C@H]1C`, the Control in the test filed under Rattus norvegicus [1] worked out at 118%; in the test filed under Rattus norvegicus [4] it was 79%; in the test filed under Rattus norvegicus [7], 53%; in the test filed under Rattus norvegicus [8], 81%; in the test filed under Rattus norvegicus [9], 80%. Moreover, the Ki at D(2) dopamine receptor amounted to 1050 nM; in test [15] it was 285 nM. Also, the Ratio in the test listed under Rattus norvegicus [10] worked out at 96; in the test listed under Rattus norvegicus [11], 69. Also, the FPT in the test with Rattus norvegicus [12] is on record as 0. In the test with Rattus norvegicus [13], the Cage leaving came to 1. Further, in the test on Rattus norvegicus [14], the “Change of body temperature” value is -1.2 °C. Further, the FBP with Rattus norvegicus [16] is given as 0.

As to `CCCN(CCC)[C@@H]1CCc2ccccc2[C@@H]1C`, the Control in the test listed under Rattus norvegicus [1] stood at 95%; in the test filed under Rattus norvegicus [4], 92%; in the test listed under Rattus norvegicus [7] it was 168%; in the test filed under Rattus norvegicus [8], 94%; in the test listed under Rattus norvegicus [9], 152%. Besides, the FPT in the test with Rattus norvegicus [17] was determined as 0. The Ki on D(2) dopamine receptor came to 87 nM; in [15], 49 nM. Moreover, the Ratio was determined as 98 in the test filed under Rattus norvegicus [10] and 164 in the test filed under Rattus norvegicus [11]. Moreover, the FBP in the test on Rattus norvegicus [18] is 3. Besides, the “Change of body temperature” value in the test with Rattus norvegicus [14] was -0.7 °C. The Cage leaving with Rattus norvegicus [19] was determined as 1.

As to `CCCN(CCC)[C@H]1CCc2cccc(C(=O)OC)c2[C@H]1C`, the Control in the test listed under Rattus norvegicus [1] was found to be 96%; in the test filed under Rattus norvegicus [4] it was 112%; in the test listed under Rattus norvegicus [7] it was 104%; in the test filed under Rattus norvegicus [8], 86%; in the test listed under Rattus norvegicus [9] it was 97%. Further, in the test with Rattus norvegicus [17], the FPT is 0. Further, the Ratio in the test listed under Rattus norvegicus [10] is 131; in the test filed under Rattus norvegicus [11], 103. Moreover, the FBP in the test with Rattus norvegicus [20] is listed as 0. Besides, the “Change of body temperature” value with Rattus norvegicus [14] is -0.1 °C. Also, affinity in test [15] was put at a Ki of 417 nM. The Cage leaving in the test with Rattus norvegicus [21] worked out at 2.

In the case of `CCCN(CCC)[C@@H]1CCc2cccc(OC)c2[C@@H]1C`, the Control in the test listed under Rattus norvegicus [1] is 89%; in the test filed under Rattus norvegicus [4], 76%; in the test listed under Rattus norvegicus [7], 121%; in the test filed under Rattus norvegicus [8], 108%; in the test listed under Rattus norvegicus [9], 134%. This compound yielded a Cage leaving in the test on Rattus norvegicus [22] of 0. In the test on Rattus norvegicus [23], this compound had an FPT of 4. Moreover, the Ki on D(2) dopamine receptor was 33.9 nM; in test [15], 6 nM. In addition, the Ratio in the test filed under Rattus norvegicus [10] was found to be 70; in the test listed under Rattus norvegicus [11], 151. In the test on Rattus norvegicus [14], the “Change of body temperature” value was -2.5 °C. Moreover, in the test on Rattus norvegicus [24], the FBP was 4.
